# From PMC3926093 (Biochemistry, 2013)
# Molecular target: LigAB (Sphingobium sp. SYK-6, UniProt P22635+P22636)
# Experiment: inhibition of PCA dioxygenation, O2 consumption, Clark-type electrode
# Assay type: biochemical
# Conditions: read-out: % inhibition ^b
# Summary of the method: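 Anaerobically purified LigAB (His-tag removed) started the reaction at 3–7 nM final. Reactions ran in air-saturated 50 mM Tris pH 7.5 at 25 °C with 500 μM PCA plus 1 mM test compound, read by O2 consumption. Percent inhibition came from comparing rates with those of PCA-only assays run directly before and after.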
# Sequence of LigAB (P22635 whole entry): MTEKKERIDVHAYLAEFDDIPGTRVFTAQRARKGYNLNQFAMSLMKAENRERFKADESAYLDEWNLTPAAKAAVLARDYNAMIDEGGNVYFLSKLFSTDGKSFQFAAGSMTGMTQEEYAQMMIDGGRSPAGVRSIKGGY
# Sequence of LigAB (P22636 whole entry): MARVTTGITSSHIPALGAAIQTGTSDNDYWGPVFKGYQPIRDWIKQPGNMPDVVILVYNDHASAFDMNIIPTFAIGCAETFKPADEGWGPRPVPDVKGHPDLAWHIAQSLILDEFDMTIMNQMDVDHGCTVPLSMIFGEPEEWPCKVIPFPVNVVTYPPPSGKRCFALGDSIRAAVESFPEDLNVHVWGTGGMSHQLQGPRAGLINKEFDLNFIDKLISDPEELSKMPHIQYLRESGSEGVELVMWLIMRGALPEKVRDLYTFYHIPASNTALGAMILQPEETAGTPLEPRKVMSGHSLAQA
row,SMILES,inhibition at 1000 µM [%]
1,Cc1ccc(O)c(O)c1 [4-methylcatechol],28
2,O=[N+]([O-])c1ccc(O)c(O)c1 [4-nitrocatechol],31
